Among the data in ChEMBL document CHEMBL4513216, “Probing the Open Global Health Chemical Diversity Library for Multistage-Active Starting Points for Next-Generation Antimalarials” (ACS Infect Dis, 2020) are cytotoxicity values, retold here.

This data set is described as follows: Toxicity liver stage against HepG2, at 10uM. More on the design: test concentration 10 uM, cell line HepG2-A16-CD81EGFP. Conditions: human, HepG2-A16-CD81EGFP cells; read-out: INHIBITION
In kind it is cell-based. In short, it runs like this: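 Uninfected HepG2-A16-CD81EGFP cells, 3 × 10^3 per well, 1536-well, plated on prespotted compound at 10 μM final, parasite-free screening media added to match infected plates; puromycin 10 μM positive, DMSO 0.5% negative; run in parallel with 48 h PbLuc assay at 37 °C, 5% CO2; viability by CellTiter-Glo luminescence, normalized to controls.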

Molecules are shown by their SMILES.

`CCOCC1CN(C)Cc2cnn(CC3CCCC3)c21` (configuration not stated): the cytotoxicity at 10 µM was -9.7%. The same measure for `Cc1nc(C(=O)N2CCN(S(C)(=O)=O)[C@@H]3CS(=O)(=O)C[C@@H]32)cs1`: -9.19%. The same measure for `O=C1COC2(CCN(Cc3cccnc3)CC2)CN1`: 2.78%. The same measure for `Cc1nn(CC(=O)N2CCC(Nc3cccnn3)CC2)c(C)c1Cl`: -12%. Consider `CCOc1ncccc1C(=O)N1CCCC(n2nc(C)nc2C)C1` (configuration not stated), for which the cytotoxicity at 10 µM was -8.47%.

Consider `O=C(Nc1cccnc1)[C@H]1CO[C@H]2CCN(c3ncc(F)cn3)C[C@H]2C1`, for which the cytotoxicity at 10 µM was -12.8%. The same measure for `CCS(=O)(=O)c1ccc2c(c1)OCCO2`: -1.38%; for `O=C(NCCc1c[nH]cn1)c1ccc(S(=O)(=O)NC2CCCC2)cc1`: -7.2%. Turning to `CCOc1ccccc1-c1noc(CN2CC(n3cccn3)C2)n1`, the cytotoxicity at 10 µM was -2.79%.

Consider `O=C(N[C@@H]1CCC[C@@H](N2CCOCC2)[C@@H]1O)c1cnn2cccnc12`, for which the cytotoxicity at 10 µM was -21.9%. The same measure for `CC(=O)N1CC2C[C@]2(NC(=O)c2ccco2)C1` (some centres not stated): -2.36%; for `O=C(Cc1ccccn1)N1CCC(c2noc(-c3ccncc3)n2)CC1`: -26.8%. The same measure for `COCCOc1ccccc1NC(C)C(=O)NC(=O)NC(C)(C)C` (configuration not stated): 1.47%. The same measure for `O=C(Cn1ccc2ncccc2c1=O)N1CCCCC1`: -7%. As to `O=C(C1CCOCC1)N1C[C@@H]2CC[C@H]1CN(C1Cc3ccccc3C1)C2`, the cytotoxicity at 10 µM was -0.317%. The same measure for `NC(=O)NC(=O)C(c1ccccc1)N1CCN(Cc2ccc(Cl)s2)CC1` (configuration not stated): -6.7%; for `COCCOCCC(=O)N1CCC(c2ccccc2C)C1` (configuration not stated): -9.46%. The same measure for `O=C(c1ccc(-c2ccccc2)[nH]c1=O)N1CCCn2ncnc21`: 1.46%. The same measure for `O=C(COCc1ccccc1)N1CCN(c2ccc(Cl)cn2)CC1`: -5.98%; for `Cc1nc2ccccc2c(=O)n1CCC(=O)N1CCCC1`: -10%; for `NCC1Cc2cc(F)cc(-c3cnccn3)c2O1` (configuration not stated): -9.78%. Regarding `CC(C)(C)OC(=O)CNC(=O)CCc1nnc(-c2ccsc2)o1`, the cytotoxicity at 10 µM is -10.2%.

As to `Cc1nn(C)c2c(NCc3ccncc3)nc(C3CC3)nc12`, the cytotoxicity at 10 µM was -4.17%.

For `Cc1ccc(C(CNCc2ccncc2)N2CCOCC2)s1` (configuration not stated), the cytotoxicity at 10 µM is -14.6%.

For `Cn1nc2c(cc1=O)CN(Cc1coc(-c3cccs3)n1)CC2`, the cytotoxicity at 10 µM is -11.1%.

With `NC(=O)C1(c2cnccn2)CCCN1Cc1ccncc1` (configuration not stated), the cytotoxicity at 10 µM is -0.446%. For `CC(=O)N1CCC[C@@H](NCc2cccc(F)c2)[C@@H]1c1ccc(C)s1`, the cytotoxicity at 10 µM was -24.2%. In the case of `c1coc(-c2[nH]c3ncccc3c2CN2CCCOCC2)c1`, the cytotoxicity at 10 µM is -5.44%. The same measure for `COc1ccc(OCCCNCCn2cccn2)cc1`: -20%; for `O=C1CC(c2ccc(C(=O)O)cc2)c2ncn(-c3ccc(Cl)cc3)c2N1` (configuration not stated): -2.14%.

Regarding `O=C(C1CCCC1)N1CCC(c2ccnc(Nc3cnccn3)n2)C1` (configuration not stated), the cytotoxicity at 10 µM was -24.6%. On to `CCOc1ccc(-c2c(C#N)c(N)nc3c2COCC3)cn1`, for which the cytotoxicity at 10 µM was -0.339%. The same measure for `O=C(NCC1CCC2(CCNCC2)O1)C1CC1` (configuration not stated): -5.01%; for `O=C(Cc1cc2c(cc1Br)OCCO2)NC1CCS(=O)(=O)C1` (configuration not stated): 10.1%. The same measure for `Cc1ccc(C2CCCN2S(=O)(=O)N(C)Cc2nccn2C)o1` (configuration not stated): -0.787%; for `CC(C)NC(=O)N1CCc2onc(C(=O)Nc3cccnc3)c2C1`: 4.32%; for `COCCOc1ncccc1C(=O)N1CCCC(n2ccnc2C)C1` (configuration not stated): -7.52%. The same measure for `Cc1cc2n(n1)[C@@H](C(F)(F)F)C[C@@H](C1CCCN(C(=O)C(C)C)C1)N2` (some centres not stated): -22.1%. For `Cc1nc(C)n(CC2CCCN2Cc2cc(C)on2)n1` (configuration not stated), the cytotoxicity at 10 µM turned out to be 4.04%. For `COC[C@]1(O)CCN(Cc2c[nH]c(CC3CCCC3)n2)CC1(C)C`, the cytotoxicity at 10 µM worked out at 17.7%. The same measure for `CNC(=O)Nc1cc(-c2ccccc2C)nn1CCO`: 7%; for `Cc1cc(CNC(=O)Cc2c(C)nc3cc(=O)[nH]n3c2C)no1`: -7.36%; for `Cc1noc(CN(C)Cc2ccc3c(c2)OCO3)n1`: -13.2%. On to `Cc1cccc(-n2ncc3c2CCCC3NCc2cccc(O)c2)c1C` (configuration not stated), for which the cytotoxicity at 10 µM turned out to be 3.11%. The same measure for `COC(=O)C(C)(C)NC(=O)c1scnc1Cl`: -2.31%; for `Cc1ccc(C(C(=O)N2CCN(C(=O)c3ccc[nH]3)CC2)N(C)C)cc1` (configuration not stated): -10.7%. The same measure for `O=C(C1CCOCC1)N(CCc1ccccc1)C1CCOC1` (configuration not stated): 4.77%. The same measure for `COCC(=O)NC[C@H]1C[C@@H]2CCN1C[C@@H]2CN1CCc2ccccc2C1`: -1.33%; for `C[C@H](c1ccc(F)cc1)n1c(C2CCC2)n[nH]c1=O`: -5.95%. For `CN1CC[C@@H]2[C@@H]1CCN2Cc1ccc2c(c1)OCO2`, the cytotoxicity at 10 µM is 3.11%.

As for `CC(=O)NCCOc1c(C)cccc1C`, the cytotoxicity at 10 µM was -2.33%.

In the case of `O=C1c2cc(Br)cc(Br)c2OCC1(CN1CCCC1)CN1CCCC1`, the cytotoxicity at 10 µM was -7.83%. Take `O=C(O)c1ccc(S(=O)(=O)Nc2ccccc2F)c(F)c1`: the cytotoxicity at 10 µM amounted to 5.51%.

On to `CN1CCN(Cc2cccnc2)C(=O)C12CCN(C1CCOC1)CC2` (configuration not stated), for which the cytotoxicity at 10 µM was -111%. The same measure for `Cc1cccc(N2CCN(c3ccn4c(=O)[nH]nc4n3)CC2)c1C`: 36%; for `Cc1cc(N2CCc3c(nc(C(C)C)n3C)C2)nc(N)n1`: -6.79%; for `Cc1nccn1CC(=O)N1CC(Cc2nccc3ccn(C)c23)C1`: -23.4%.

As for `COc1ccccc1OCCCc1cncc(C(N)=O)c1`, the cytotoxicity at 10 µM was -115%. The same measure for `c1cnc(Nc2cc(CCC3CCCNC3)ccn2)cn1` (configuration not stated): -7.58%.

For `COc1ccc2nc(C3CC3)cc(C(=O)NCCc3nnc[nH]3)c2c1`, the cytotoxicity at 10 µM worked out at 0.867%.

For the molecule `CCOCC1c2c(cnn2C)CCN1C(=O)c1cc(C)on1` (configuration not stated), the cytotoxicity at 10 µM was -81.9%.

In the case of `CSCCC(=O)N1CCCC(c2nccn2Cc2ccncc2)C1` (configuration not stated), the cytotoxicity at 10 µM is 9.33%.

For `CCOc1ccc(C2CC(=O)NCc3nc(N)sc32)cc1CO` (configuration not stated), the cytotoxicity at 10 µM was -6.33%.

On to `Cc1nc(CN2CC(=O)N(C)c3ccccc3C2=O)no1`, for which the cytotoxicity at 10 µM was -3.78%.

Turning to `CC(O)CN1CCN(C(=O)CN(C)c2ccc(Cl)cn2)CC1` (configuration not stated), the cytotoxicity at 10 µM is -1.95%. The same measure for `O=C([C@@H]1C[C@@H]2CCN(C3CCOCC3)C[C@@H]2O1)N1CCOCC1`: 7.34%.

Take `CN1CCN(Cc2ccccc2CNC(=O)c2cc(Br)ccc2F)CC1`: the cytotoxicity at 10 µM turned out to be 6.37%. The same measure for `COc1ccnc(NC(=O)CSCc2cccnc2)c1`: -47.2%. The same measure for `O=C(CC1CC1)N1CC[C@H]2[C@@H]1CCC(=O)N2c1cccnc1`: 3.06%.

As to `COCCNC(=O)C1CN(Cc2csc(C)n2)Cc2ccnn2C1` (configuration not stated), the cytotoxicity at 10 µM is -74.2%. The same measure for `Cc1ccc(CN(C)C(=O)CN2CCCC2Cn2cccn2)o1` (configuration not stated): -10.4%; for `CCc1c(C)nc2ccccc2c1N1CCC(C(=O)NC)CC1`: 3.85%; for `Cc1ccc2c(n1)N(CCn1cccn1)CCN(C(=O)NC(C)C)C2`: 13.3%. The same measure for `CSc1ccc(NC(=O)Cn2cc(NC(C)=O)cn2)cc1`: 0.753%; for `COCC(=O)N1C[C@@H](CN2CCCN(C)CC2)[C@@H](CO)C1`: -3.85%; for `Cc1nn(-c2ccccc2)c(C)c1CN1CCNCC1`: 6.19%. The same measure for `CCc1ccc(S(=O)(=O)NCCC(O)c2ccoc2)s1` (configuration not stated): -10.9%; for `Cc1cc(CN2CCN(C(=O)NC(C)c3ccc(C)o3)CC2)on1` (configuration not stated): -8.72%. Take `CC1Oc2c(cccc2C(=O)N2CCCCCC2)NC1=O` (configuration not stated): the cytotoxicity at 10 µM is -6.81%. The same measure for `O=C(c1cc(-n2cccn2)ccn1)N1CCOc2ccc(F)cc21`: 1.26%; for `CN1CCO[C@@H]2CN(S(=O)(=O)c3cccs3)CC[C@@H]2C1`: 11.7%. Consider `COc1ccccc1CCN1CCCC(CN(C)Cc2c[nH]c(C)n2)C1` (configuration not stated), for which the cytotoxicity at 10 µM came to 6.74%. As to `Cc1cccc(CN2CC[C@H]3CO[C@H](CNC(=O)N(C)C)[C@H]3C2)c1`, the cytotoxicity at 10 µM amounted to 1.47%. The same measure for `Clc1ccccc1CCn1ccnc1-c1cn(C2CCNCC2)nn1`: 0.33%; for `Cc1cc(C)n(C2CN(Cc3noc(-c4ccccc4)n3)C2)n1`: -12.8%. The same measure for `CCN1CC(C(=O)NCCc2csc(-c3ccncc3)n2)CC1=O` (configuration not stated): -5.64%; for `Cc1cccc(=O)n1CCC(=O)N(C)Cc1cccc2ncccc12`: 0.66%; for `Cc1cc(-c2cnc(N3CCCC3)nc2C(C)C)on1`: 5.14%.

Consider `CC1CN(C)CCN1C(=O)Nc1nc(-c2cccn2C)cs1` (configuration not stated), for which the cytotoxicity at 10 µM is -2.38%.

In the case of `CCS(=O)(=O)N1CCC2(CCCN(c3ncc(F)cn3)C2)C1` (configuration not stated), the cytotoxicity at 10 µM was found to be 10.3%.

Turning to `Cc1csc2ncc(-c3ccnc(NC4CCOCC4)n3)c(=O)n12`, the cytotoxicity at 10 µM is -4.36%. The same measure for `c1coc(CN2CCc3ncnc(C4CCOC4)c3CC2)c1` (configuration not stated): 10.2%; for `O=C(O)CN1CCC(c2ccccc2)C1` (configuration not stated): 1.67%; for `O=C(NCCc1coc(-c2ccc(F)cc2)n1)NC1CCC(O)CC1` (configuration not stated): 7.96%. With `COCCNC(=O)Nc1cc2c(cc1SC)OCCO2`, the cytotoxicity at 10 µM was -3.59%. The same measure for `O=C(CCn1c(C(F)F)cc2cccnc21)NC1CCCCC1`: -27.9%; for `Cc1nnn2c1COCC(CNC(=O)c1ccc[nH]1)C2` (configuration not stated): 2.7%.
